In ChEMBL document CHEMBL4043160, “Facile alkylation of 4-nitrobenzotriazole and its platelet aggregation inhibitory activity” (Bioorg Med Chem, 2017):
The source made the active and inactive calls. The rule behind the calls is not given here.

target: P2Y purinoceptor 12 (Homo sapiens) (UniProt Q9H244); assay: Agonist activity at P2Y12 in human platelets assessed as effect on VASP phosphorylation at 200 uM by CY-QUANT VASP/P2Y12 ELISA method
Procedure, shortened: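 VASP phosphorylation read by CY-QUANT VASP/P2Y12 ELISA kit, run per manufacturer's instructions. Platelets were exposed to PGE1, and PGE1-induced phosphorylation was set as 100%. ADP served as the P2Y12 agonist reference. Compounds were tested at 200 µM together with ADP. Per se effect at 200 µM was checked with PGE1 alone, without ADP.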

Sequence of P2Y purinoceptor 12 (Homo sapiens) (Q9H244 whole entry): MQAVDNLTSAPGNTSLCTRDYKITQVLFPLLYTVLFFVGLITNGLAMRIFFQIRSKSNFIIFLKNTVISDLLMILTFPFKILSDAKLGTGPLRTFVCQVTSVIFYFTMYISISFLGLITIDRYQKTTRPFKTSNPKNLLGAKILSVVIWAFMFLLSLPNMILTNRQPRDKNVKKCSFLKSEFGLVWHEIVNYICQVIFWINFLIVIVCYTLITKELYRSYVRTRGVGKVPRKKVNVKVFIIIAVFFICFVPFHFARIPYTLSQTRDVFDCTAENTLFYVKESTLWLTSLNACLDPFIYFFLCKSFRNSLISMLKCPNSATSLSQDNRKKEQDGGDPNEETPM

Row | Structure (SMILES) | Activity
1 | O=[N+]([O-])c1cccc2nn(Cc3ccccc3)nc12 | inactive
2 | Cn1nnc2cccc([N+](=O)[O-])c21 | inactive
3 | CCCCCCCCn1nnc2c([N+](=O)[O-])cccc21 | inactive
4 | CCCCCCCCn1nc2cccc([N+](=O)[O-])c2n1 | inactive
5 | CCCn1nc2cccc([N+](=O)[O-])c2n1 | inactive
6 | CCCCCCCn1nnc2c([N+](=O)[O-])cccc21 | inactive
7 | CCn1nnc2c([N+](=O)[O-])cccc21 | inactive
8 | CCCCn1nc2cccc([N+](=O)[O-])c2n1 | inactive
9 | CCCCn1nnc2c([N+](=O)[O-])cccc21 | inactive
10 | O=[N+]([O-])c1cccc2c1nnn2Cc1ccccc1 | inactive
11 | CCCCCn1nc2cccc([N+](=O)[O-])c2n1 | inactive
12 | CCCCCCCn1nc2cccc([N+](=O)[O-])c2n1 | inactive
13 | Cn1nnc2c([N+](=O)[O-])cccc21 | inactive
14 | CCCCCn1nnc2c([N+](=O)[O-])cccc21 | inactive
15 | CCCCCCn1nc2cccc([N+](=O)[O-])c2n1 | inactive
16 | O=[N+]([O-])c1cccc2c1nnn2CCCCl | inactive
17 | Cn1nc2cccc([N+](=O)[O-])c2n1 | inactive
18 | O=[N+]([O-])c1cccc2nn(CCCCl)nc12 | inactive
19 | CCCn1nnc2c([N+](=O)[O-])cccc21 | inactive
20 | CCCCCCn1nnc2c([N+](=O)[O-])cccc21 | inactive
21 | O=C(c1ccccc1)n1nnc2c([N+](=O)[O-])cccc21 | inactive
22 | CCn1nc2cccc([N+](=O)[O-])c2n1 | inactive
23 | Cc1ccc(S(=O)(=O)n2nnc3c([N+](=O)[O-])cccc32)cc1 | inactive
